Legend:
CEM-SS [1] = experiment: Maximum protection of human T-lymphoblastic cells(CEM-SS) from cytopathic effects of HIV-1 by the compound; assay type: functional
Summary of the method: (§1)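 CEM-SS cells kept in phenol-red-free RPMI 1640 with 5% fetal bovine serum, 2 mM L-glutamine and 50 μg/mL gentamicin, seeded at 2.0×10^5 cells/mL. Infected with HIV-1 RF (HTLV-III_RF) or left uninfected. Compound dissolved in DMSO, diluted in medium (final DMSO ≤1%), tested over <0.1 to >10 μM. Incubated 6 days at 37 °C, 5% CO2. Viability read by XTT-tetrazolium; quadruplicate infected wells, duplicate uninfected wells.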

CEM-SS [2] = experiment: Concentration inhibiting HIV-1 induced cytopathic effects in human T-lymphoblastic cells(CEM-SS) and essentially halted HIV-1 replication.; assay type: functional, cell-based; summary of the method: as §1
CEM-SS [3] = experiment: Potency to inhibit HIV-1 induced cytopathic effects in human T-lymphoblastic cells(CEM-SS) and essentially halted HIV-1 replication.; assay type: functional, cell-based; summary of the method: as §1
[4] = Apparent in vitro therapeutic induces(TI) of the compound; assay type: ADME
CEM-SS [5] = experiment: Inhibition of HIV-1 replication in CEM-SS human lymphoblastoid cells in vitro; assay type: functional, cell-based
Summary of the method: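 CEM-SS cells infected with HIV-1 RF and treated with a concentration range for 6 days at 37 °C, 5% CO2 (final DMSO ≤1%). Cell-free supernatant assayed for viral reverse transcriptase activity, p24 antigen and syncytium-forming units. Values expressed as percent of infected, untreated controls; each point is the mean of at least quadruplicate determinations.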

[6] = tested on: CEM-SS cells (Homo sapiens); experiment: Cytotoxicity against CEM-SS cells

| Compound | IC50 (CEM-SS [2]) [µM] | EC50 (CEM-SS [3]) [µM] | Therapeutic indices [4] [TI] | EC50 (CEM-SS [5]) [µM] | Max protection (CEM-SS [1]) [%] | IC50 [6] [µM] |
| --- | --- | --- | --- | --- | --- | --- |
| CCCC1CC(=O)Oc2c(C(=O)C(C)C(C)O)c(O)c3c(c21)OC(C)(C)C=C3 (stereo unspecified) [CALANOLIDE E2] | 25 |  |  |  |  |  |
| CCCc1cc(=O)oc2c3c(c4c(c12)OC(C)(C)C=C4)O[C@H](C)[C@@H](C)[C@@H]3OC | 21 |  |  |  |  |  |
| CCCc1cc(=O)oc2c3c(c4c(c12)OC(C)(C)C=C4)O[C@H](C)[C@H](C)C3=O | 27 |  |  |  |  |  |
| CCCc1cc(=O)oc2c3c(c4c(c12)OC(C)(C)C=C4)O[C@H](C)[C@@H](C)[C@@H]3OC(C)=O | 13 | 2.7 | 5 |  | 100 |  |
| CCCc1cc(=O)oc2c3c(c4c(c12)OC(C)(C)C=C4)O[C@H](C)[C@@H](C)[C@H]3OC | 19 |  |  |  | 35 |  |

Second part, led by results:

| IC50 (CEM-SS [2]) [µM] | EC50 (CEM-SS [3]) [µM] | Therapeutic indices [4] [TI] | EC50 (CEM-SS [5]) [µM] | Compound | Max protection (CEM-SS [1]) [%] | IC50 [6] [µM] |
| --- | --- | --- | --- | --- | --- | --- |
| 20 | 0.1 | 200 | 0.08 | CCCc1cc(=O)oc2c3c(c4c(c12)OC(C)(C)C=C4)O[C@H](C)[C@@H](C)[C@@H]3O [CALANOLIDE A] | 100 | 16 |
| 15 | 0.4 | 37 |  | CCCc1cc(=O)oc2c3c(c4c(c12)OC(C)(C)C=C4)O[C@H](C)[C@@H](C)[C@H]3O [(+)-CALANOLIDE B] | 100 |  |
| 30 |  |  |  | CCCc1cc(=O)oc2c3c(c4c(c12)OC(C)(C)C=C4)O[C@H](C)[C@H](C)[C@@H]3O [CALANOLIDE C] | 30 |  |

Source: ChEMBL document CHEMBL1125492, “The calanolides, a novel HIV-inhibitory class of coumarin derivatives from the tropical rainforest tree, Calophyllum lanigerum” (J Med Chem, 1992)
